The compounds below were run against T1, OR51L1 (Homo sapiens) (UniProt Q8NGJ5). Details: stereoisomer not certain.
T1 sequence (whole entry): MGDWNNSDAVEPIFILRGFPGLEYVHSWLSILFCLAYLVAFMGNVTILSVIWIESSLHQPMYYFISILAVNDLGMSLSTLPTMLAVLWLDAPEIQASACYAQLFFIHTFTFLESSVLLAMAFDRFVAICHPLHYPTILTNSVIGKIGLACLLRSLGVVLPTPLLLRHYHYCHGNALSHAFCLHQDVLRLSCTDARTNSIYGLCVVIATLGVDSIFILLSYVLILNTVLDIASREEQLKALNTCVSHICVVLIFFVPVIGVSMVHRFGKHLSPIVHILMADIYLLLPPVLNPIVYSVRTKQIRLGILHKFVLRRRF
Procedure, shortened: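 Assay methods differ from source to source, frequently being transient luciferase assays in mammalian cell lines. For each receptor–molecule pair, the label responsive (active) applies when the original authors judged the measured signal statistically different from baseline, and non-responsive (inactive) applies otherwise.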

SMILES | odorant receptor agonist call
c1ccccc1 | inactive
CC(=O)Oc1ccccc1 | inactive
CCC(=O)O | inactive
CCCCCCCC(C)=O | inactive
CCCCCCCCO | inactive
CCCCOC=O | inactive
CCCC(C)=O | inactive
CCCCCCCCCC(=O)[O-].[H+] | inactive
CCCCCCCCCO | inactive
CCCCCCCCS | inactive
CCCCCCOC(C)=O | inactive
O=C(c1ccccc1)c1ccccc1 | inactive
CC(=O)OCc1ccccc1 | inactive
CC(C)=CCCC(C)CCO (stereo not given) | inactive
CC(=O)OCC=C(C)C | inactive
CCCCC(=O)O | inactive
CCC(C(=O)O)c1ccccc1 (stereo not given) | inactive
O=c1ccc2ccccc2o1 | inactive
CC12CCC(CC1=O)C2(C)C (stereo not given) | inactive
CCCC(=O)C(C)=O | inactive
O=C1CCOc2ccccc21 | inactive
CCCCOC(=O)C(C)OC(=O)CCC (stereo not given) | inactive
CCCCCCCCCCO | inactive
CCCCCCCCC(=O)O | inactive
CCCCCC(=O)CC | inactive
CC(C)=CCCC(C)=CCO | inactive
CCCCCCO | inactive
CCCCC(C)=O | inactive
CCCCC(=O)CC | inactive
CCCCCCC(C)=O | inactive

— the M2OR odorant receptor database
